Results from ChEMBL document CHEMBL1137350, “Discovery of a new class of macrocyclic antagonists to the human motilin receptor” (J Med Chem, 2006).

Legend:
Motilin receptor [1] = target: T1, Motilin receptor (Homo sapiens, UniProt O43193); experiment: Displacement of [125I]motilin from human MOTR
Summary of the method: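 Competition binding on isolated membranes expressing human motilin receptor, with radioiodinated porcine motilin ([125I]-motilin) as tracer. 11-point concentration curves gave Ki, with a top test concentration of 10 µM. Compounds came from 10 mM DMSO stocks stored at -60 °C.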

Motilin receptor [2] = target: T1, Motilin receptor; experiment: Activity at human MOTR expressed in CHO cells assessed as inhibition of motilin-induced calcium release upto 10 uM; assay type: functional, cell-based; settings: filed as antagonist
Summary of the method: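 Aequorin luminescence assay on whole CHO cells expressing cloned human motilin receptor, measuring inhibition of motilin-induced Ca2+ release. Agonist activity was also checked at concentrations up to 10 µM. Compounds were TFA salts held as 10 mM DMSO stocks at -60 °C.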

Motilin receptor [3] = target: T1, Motilin receptor; experiment: Activity at human MOTR expressed in CHO cells assessed as inhibition of motilin-induced calcium release; assay type: functional, cell-based
Summary of the method: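 Whole CHO cells expressing cloned human motilin receptor; intracellular Ca2+ release evoked by motilin read out by aequorin luminescence. Compounds were tested in antagonist mode and also checked for agonist activity at concentrations up to 10 µM. Compound stocks were 10 mM in DMSO, stored at -60 °C.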

T1 sequence (O43193 whole entry): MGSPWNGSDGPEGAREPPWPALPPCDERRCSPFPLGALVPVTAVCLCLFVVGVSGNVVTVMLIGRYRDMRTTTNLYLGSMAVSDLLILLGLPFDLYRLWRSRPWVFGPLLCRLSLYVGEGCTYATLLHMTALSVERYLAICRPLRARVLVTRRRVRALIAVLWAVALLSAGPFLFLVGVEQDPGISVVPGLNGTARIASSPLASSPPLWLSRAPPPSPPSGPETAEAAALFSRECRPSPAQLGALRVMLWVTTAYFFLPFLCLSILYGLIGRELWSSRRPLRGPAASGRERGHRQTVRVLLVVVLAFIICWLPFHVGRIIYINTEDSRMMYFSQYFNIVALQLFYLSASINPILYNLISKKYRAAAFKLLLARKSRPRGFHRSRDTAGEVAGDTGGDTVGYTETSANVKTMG

| Structure (SMILES) | Ki (Motilin receptor [1]) [nM] | Activity (Motilin receptor [2]) | IC50 (Motilin receptor [3]) [nM] |
| --- | --- | --- | --- |
| CC(C)[C@H]1NC(=O)[C@@H](Cc2ccc(O)cc2)NCCOc2ccccc2/C=C/CNC(=O)[C@H](CCCCN)NC1=O | 664 | Antagonist |  |
| CC(C)[C@H]1NC(=O)[C@@H](Cc2ccc(O)cc2)NCCOc2ccccc2/C=C/CNC(=O)[C@H](CO)NC1=O | 650 | Antagonist |  |
| CCC[C@@H]1NC(=O)[C@@H](C(C)C)OC(=O)[C@@H](Cc2ccc(O)cc2)NCCOc2ccccc2CCCNC1=O | 192 | Antagonist |  |
| CCC[C@@H]1NC(=O)[C@@H](CCC(=O)O)NC(=O)[C@@H](Cc2ccc(O)cc2)NCCOc2ccccc2/C=C/CNC1=O | 4900 | Antagonist |  |
| CCC[C@@H]1NC(=O)[C@@H](C(C)C)NC(=O)[C@@H](C)NCCOc2ccccc2/C=C/CNC1=O | > 10000 | Antagonist |  |
| CCC[C@@H]1NC(=O)[C@@H](C(C)C)NNC(=O)[C@@H](Cc2ccc(O)cc2)NCCOc2ccccc2CCCNC1=O | 2370 | Antagonist |  |
| CCC[C@@H]1NC(=O)[C@@H](C(C)C)NC(=O)[C@@H](Cc2csc3ccccc23)NCCOc2ccccc2CCCNC1=O | 11 | Antagonist |  |
| CCC[C@@H]1NC(=O)[C@@H](C(C)C)NC(=O)[C@@H](Cc2ccc(O)cc2)NCCOc2ccccc2CCCNC1=O | 55 | Antagonist |  |
| CCC[C@@H]1NC(=O)[C@@H](C(C)C)NC(=O)[C@@H](Cc2ccccc2)NCCOc2ccccc2CCCNC1=O | 57 | Antagonist |  |
| CCC[C@@H]1NC(=O)[C@@H](C(C)C)NC(=O)[C@@H](Cc2ccccc2)NCCOc2ccccc2/C=C/CNC1=O | 78 | Antagonist |  |
| CCC[C@@H]1NC(=O)[C@@H](C(C)C)NC(=O)[C@@H](Cc2ccc(O)cc2)NCCOc2ccccc2CCNC1=O | 982 | Antagonist |  |
| CCC[C@@H]1NC(=O)[C@@H](C(C)C)NC(=O)[C@@H](Cc2c[nH]c3ccccc23)NCCOc2ccccc2CCCNC1=O | 255 | Antagonist |  |
| CCC[C@@H]1NC(=O)[C@@H](C(C)C)NC(=O)[C@@H](Cc2ccc(O)cc2)NCCc2ccccc2CCCCNC1=O | 6060 | Antagonist |  |
| CCC[C@@H]1NC(=O)[C@@H](C(C)C)NC(=O)[C@@H](Cc2ccc3ccccc3c2)NCCOc2ccccc2CCCNC1=O | 79 | Antagonist |  |
| CCC[C@@H]1NC(=O)[C@@H](C(C)C)NC(=O)[C@@H](Cc2ccc(O)cc2)NC/C=C/CCNC1=O | 701 | Antagonist |  |
| CCC[C@@H]1NC(=O)[C@@H](C(C)C)NC(=O)[C@@H](Cc2ccc(O)cc2)NCCOc2ccccc2/C=C/CNC1=O | 137 | Antagonist | 74 |
| CC(C)[C@H]1NC(=O)[C@@H](Cc2ccc(O)cc2)NCCOc2ccccc2/C=C/CNC(=O)[C@H](Cc2ccccc2)NC1=O | 185 | Antagonist |  |
| CCC[C@@H]1NC(=O)[C@@H](C(C)C)NC(=O)[C@@H](c2ccccc2)NCCOc2ccccc2CCCNC1=O | > 10000 | Antagonist |  |
| CCC[C@H](NC(=O)[C@H](NC(=O)[C@H](N)Cc1ccc(O)cc1)C(C)C)C(N)=O | > 10000 | Antagonist |  |
| CCC[C@H](NC(=O)[C@H](NC(=O)[C@@H](Cc1ccc(O)cc1)NCCOc1ccccc1/C=C/CNC(C)=O)C(C)C)C(N)=O | > 10000 | Antagonist |  |
| CCC[C@@H]1OC(=O)[C@@H](C(C)C)NC(=O)[C@@H](Cc2ccc(O)cc2)NCCOc2ccccc2CCCNC1=O | 1880 | Antagonist |  |
| CCC[C@@H]1NC(=O)[C@@H](Cc2ccccc2)NC(=O)[C@@H](Cc2ccc(O)cc2)NCCOc2ccccc2/C=C/CNC1=O | 1520 | Antagonist |  |
| CCC[C@@H]1NC(=O)[C@@H](C(C)C)NC(=O)[C@@H](Cc2ccc(O)cc2)NCCCc2ccccc2CCNC1=O | > 10000 | Antagonist |  |
| CCC[C@@H]1NC(=O)[C@@H](C(C)C)NC(=O)[C@@H](Cc2ccc(O)cc2)NCCCCc2ccccc2CCNC1=O | 6060 | Antagonist |  |
| CCC[C@@H]1NC(=O)[C@@H](C)NC(=O)[C@@H](Cc2ccc(O)cc2)NCCOc2ccccc2/C=C/CNC1=O | 196 | Antagonist |  |
| CC[C@H](C)[C@H](NC(=O)[C@@H]1CCCN1C(=O)[C@@H](NC(=O)[C@@H](N)Cc1ccccc1)C(C)C)C(=O)N[C@@H](Cc1ccccc1)C(=O)N[C@H](C(=O)N[C@@H](Cc1ccc(O)cc1)C(=O)NCC(=O)N[C@@H](CCC(=O)O)C(=O)N[C@@H](CC(C)C)C(=O)N[C@@H](CCC(N)=O)C(=O)N[C@@H](CCCNC(=N)N)C(=O)N[C@@H](CCSC)C(=O)N[C@@H](CCC(N)=O)C(=O)N[C@@H](CCC(=O)O)C(=O)N[C@@H](CCCCN)C(=O)N[C@@H](CCC(=O)O)C(=O)N[C@@H](CCCNC(=N)N)C(=O)N[C@@H](CC(N)=O)C(=O)N[C@@H](CCCCN)C(=O)NCC(=O)N[C@@H](CCC(N)=O)C(=O)O)[C@@H](C)O [MOTILIN] | 0.36 |  |  |

| Structure (SMILES) | Ki (Motilin receptor [1]) [nM] | Activity (Motilin receptor [2]) | IC50 (Motilin receptor [3]) [nM] |
| --- | --- | --- | --- |
| CCC[C@@H]1NC(=O)[C@H](C(C)C)NC(=O)[C@@H](Cc2ccc(O)cc2)NCCOc2ccccc2/C=C/CNC1=O | > 10000 | Antagonist |  |
| CCC[C@@H]1NC(=O)[C@@H](C(C)C)NC(=O)[C@@H](Cc2ccc(O)cc2)NCCc2ccccc2CCCNC1=O | > 10000 | Antagonist |  |
| CCC[C@@H]1NC(=O)[C@@H](C(C)C)NC[C@@H](Cc2ccc(O)cc2)NCCOc2ccccc2CCCNC1=O | 3240 | Antagonist |  |
| CCC[C@@H]1NC(=O)[C@@H](C(C)C)NC(=O)[C@@H](Cc2ccc(O)cc2)NCCc2ccccc2/C=C/CNC1=O | 9730 | Antagonist |  |
| CCC[C@@H]1NC(=O)[C@@H](C(C)C)NC(=O)[C@@H](CCC(=O)O)NCCOc2ccccc2/C=C/CNC1=O | > 10000 | Antagonist |  |
| CCC[C@@H]1NC(=O)[C@@H](C(C)C)NC(=O)[C@@H](CCCCN)NCCOc2ccccc2/C=C/CNC1=O | > 10000 | Antagonist |  |
| CCC[C@@H]1NC(=O)[C@@H](C(C)C)NC(=O)[C@@H](Cc2ccc(O)cc2)NCc2ccccc2CCCCNC1=O | > 10000 | Antagonist |  |
| CCC[C@@H]1NC(=O)[C@@H](C(C)C)NC(=O)[C@@H](Cc2ccc(O)cc2)NCCCc2ccccc2/C=C\CCNC1=O | 7290 | Antagonist |  |
| CCC[C@@H]1NC(=O)[C@@H](C(C)C)NC(=O)[C@@H](Cc2ccc(O)cc2)NCCCc2ccccc2/C=C/CNC1=O | > 10000 | Antagonist |  |
| CCC[C@H]1NC(=O)[C@@H](C(C)C)NC(=O)[C@@H](Cc2ccc(O)cc2)NCCOc2ccccc2/C=C/CNC1=O | 335 | Antagonist |  |
| CCC[C@@H]1NC(=O)[C@@H](C(C)C)NC(=O)[C@@H](Cc2cccc3ccccc23)NCCOc2ccccc2CCCNC1=O | 8.3 | Antagonist |  |
| CC(C)C[C@@H]1NC(=O)[C@@H](C(C)C)NC(=O)[C@@H](Cc2ccc(O)cc2)NCCOc2ccccc2/C=C/CNC1=O | 62 | Antagonist |  |
| CCC[C@@H]1NC(=O)[C@@H](C(C)C)NC(=O)[C@H](Cc2ccc(O)cc2)NCCOc2ccccc2/C=C/CNC1=O | > 10000 | Antagonist |  |
| CC(C)[C@H]1NC(=O)[C@@H](Cc2ccc(O)cc2)NCCOc2ccccc2/C=C/CNC(=O)[C@H](C)NC1=O | 1390 | Antagonist |  |
| CCC[C@@H]1NC(=O)[C@@H](C(C)C)NC(=O)[C@@H](CCc2ccccc2)NCCOc2ccccc2CCCNC1=O | 1490 | Antagonist |  |
| CC(C)[C@H]1NC(=O)[C@@H](Cc2ccc(O)cc2)NCCOc2ccccc2/C=C/CNC(=O)[C@H](CC(=O)O)NC1=O | 2550 | Antagonist |  |
| CCC[C@@H]1NC(=O)[C@@H](CO)NC(=O)[C@@H](Cc2ccc(O)cc2)NCCOc2ccccc2/C=C/CNC1=O | > 10000 | Antagonist |  |
| CCC[C@@H]1NC(=O)[C@@H](C(C)C)NC(=O)[C@@H](CC2CCCCC2)NCCOc2ccccc2CCCNC1=O | 3250 | Antagonist |  |
| CCC[C@@H]1NC(=O)[C@@H](C(C)C)N(C)C(=O)[C@@H](Cc2ccc(O)cc2)NCCOc2ccccc2CCCNC1=O | > 10000 | Antagonist |  |
| CC(C)C[C@H]1C(=O)NCCCc2ccccc2OCCN[C@H](Cc2ccc(O)cc2)C(=O)N[C@H](C(C)C)C(=O)N1C | 222 | Antagonist |  |
| CCC[C@@H]1NC(=O)[C@@H](C(C)C)NC(=O)[C@@H](Cc2ccc(O)cc2)N(C(C)=O)CCOc2ccccc2CCCNC1=O | 6390 | Antagonist |  |
| CCC[C@@H]1NC(=O)[C@@H](C(C)C)NC(=O)[C@@H](Cc2ccc(O)cc2)NCCCc2ccccc2CCCNC1=O | > 10000 | Antagonist |  |
| CCC[C@@H]1NC(=O)[C@@H](C(C)C)NC(=O)[C@@H](Cc2ccc(O)cc2)N(C)CCOc2ccccc2CCCNC1=O | 2780 | Antagonist |  |
| CCC[C@@H]1NC(=O)[C@@H](C(C)C)NC(=O)[C@@H](C(C)C)NCCOc2ccccc2/C=C/CNC1=O | 3570 | Antagonist |  |
| CCC[C@@H]1NC(=O)[C@@H](C(C)C)NC(=O)[C@@H](Cc2ccc(O)cc2)NCCCCCCCCNC1=O | 1200 | Antagonist |  |
| CCC[C@@H]1NC(=O)[C@@H](C(C)C)NC(=O)[C@@H](Cc2ccc(O)cc2)NCCc2ccccc2/C=C\CCNC1=O | > 10000 | Antagonist |  |
